Measured values: ChEMBL document CHEMBL1147748, “Overlapping, nonidentical binding sites of different classes of nonpeptide antagonists for the human gonadotropin-releasing hormone receptor” (J Med Chem, 2006)

Columns and labels:
[1] = target: Gonadotropin-releasing hormone receptor (Homo sapiens, UniProt P30968, M24T); assay: Displacement of [125I]-His5, D-Tyr6]GnRH from mutant GnRHR, GnRHR M24T
Outline: (§1)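 Human GnRH-R (wild type or site-directed point mutant) was transiently expressed in COS-7 cells by electroporation, with cells cultured 36-48 h before membranes were prepared. Membranes (5-20 µg per point) were incubated 2 h at room temperature with 0.3 nM tracer and varying competitor in HEPES pH 7.5, 150 mM NaCl, 0.1% BSA, then filtered and counted.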

[2] = target: Gonadotropin-releasing hormone receptor (Homo sapiens, UniProt P30968, S124A); assay: Displacement of [125I]-His5, D-Tyr6]GnRH from mutant GnRHR, GnRHR S124A
[3] = target: Gonadotropin-releasing hormone receptor (Homo sapiens, UniProt P30968, M24A); assay: Displacement of [125I]-His5, D-Tyr6]GnRH from mutant GnRHR, GnRHR M24A; outline: as §1
[4] = target: Gonadotropin-releasing hormone receptor (Homo sapiens, UniProt P30968, F309Q); assay: Displacement of [125I]-His5, D-Tyr6]GnRH from mutant GnRHR, GnRHR F309Q; outline: as §1
[5] = target: Gonadotropin-releasing hormone receptor (Homo sapiens, UniProt P30968, S203Q); assay: Displacement of [125I]-His5, D-Tyr6]GnRH from mutant GnRHR, GnRHR S203Q
[6] = target: Gonadotropin-releasing hormone receptor (Homo sapiens, UniProt P30968, Q208E); assay: Displacement of [125I]-His5, D-Tyr6]GnRH from mutant GnRHR, GnRHR Q208E
[7] = target: Gonadotropin-releasing hormone receptor (Homo sapiens, UniProt P30968, S168A); assay: Displacement of [125I]-His5, D-Tyr6]GnRH from mutant GnRHR, GnRHR S168A
[8] = target: Gonadotropin-releasing hormone receptor (Homo sapiens, UniProt P30968, N27E); assay: Displacement of [125I]-His5, D-Tyr6]GnRH from mutant GnRHR, GnRHR N27E; outline: as §1
[9] = target: Gonadotropin-releasing hormone receptor (Homo sapiens, UniProt P30968, D293E); assay: Displacement of [125I]-His5, D-Tyr6]GnRH from mutant GnRHR, GnRHR D293E; outline: as §1
[10] = target: Gonadotropin-releasing hormone receptor (Homo sapiens, UniProt P30968, L112F); assay: Displacement of [125I]-His5, D-Tyr6]GnRH from mutant GnRHR, GnRHR L112F; outline: as §1
[11] = target: Gonadotropin-releasing hormone receptor (Homo sapiens, UniProt P30968, M24I); assay: Displacement of [125I]-His5, D-Tyr6]GnRH from mutant GnRHR, GnRHR M24I; outline: as §1
[12] = target: Gonadotropin-releasing hormone receptor (Homo sapiens, UniProt P30968, T51A); assay: Displacement of [125I]-His5, D-Tyr6]GnRH from mutant GnRHR, GnRHR T51A
[13] = target: Gonadotropin-releasing hormone receptor (Homo sapiens, UniProt P30968, E295Q); assay: Displacement of [125I]-His5, D-Tyr6]GnRH from mutant GnRHR, GnRHR E295Q; outline: as §1
[14] = target: Gonadotropin-releasing hormone receptor (Homo sapiens, UniProt P30968, Y284F); assay: Displacement of [125I]-His5, D-Tyr6]GnRH from mutant GnRHR, GnRHR Y284F
[15] = target: Gonadotropin-releasing hormone receptor (Homo sapiens, UniProt P30968, D302N); assay: Displacement of [125I]-His5, D-Tyr6]GnRH from mutant GnRHR, GnRHR D302N; outline: as §1
[16] = target: Gonadotropin-releasing hormone receptor (Homo sapiens, UniProt P30968); assay: Displacement of [125I]-His5, D-Tyr6]GnRH from human wild type GnRHR; outline: as §1
[17] = target: Gonadotropin-releasing hormone receptor (Homo sapiens, UniProt P30968, T190K); assay: Displacement of [125I]-His5, D-Tyr6]GnRH from mutant GnRHR, GnRHR T190K
[18] = target: Gonadotropin-releasing hormone receptor (Homo sapiens, UniProt P30968, S118A); assay: Displacement of [125I]-His5, D-Tyr6]GnRH from mutant GnRHR, GnRHR S118A
[19] = target: Gonadotropin-releasing hormone receptor (Homo sapiens, UniProt P30968, H306E); assay: Displacement of [125I]-His5, D-Tyr6]GnRH from mutant GnRHR, GnRHR H306E; outline: as §1
[20] = target: Gonadotropin-releasing hormone receptor (Homo sapiens, UniProt P30968, Y290L); assay: Displacement of [125I]-His5, D-Tyr6]GnRH from mutant GnRHR, GnRHR Y290L
[21] = target: Gonadotropin-releasing hormone receptor (Homo sapiens, UniProt P30968, Q189A); assay: Displacement of [125I]-His5, D-Tyr6]GnRH from mutant GnRHR, GnRHR Q189A; outline: as §1
[22] = target: Gonadotropin-releasing hormone receptor (Homo sapiens, UniProt P30968, D302A); assay: Displacement of [125I]-His5, D-Tyr6]GnRH from mutant GnRHR, GnRHR D302A; outline: as §1
[23] = target: Gonadotropin-releasing hormone receptor (Homo sapiens, UniProt P30968, N315D); assay: Displacement of [125I]-His5, D-Tyr6]GnRH from mutant GnRHR, GnRHR N315D; outline: as §1
[24] = target: Gonadotropin-releasing hormone receptor (Homo sapiens, UniProt P30968, Y290F); assay: Displacement of [125I]-His5, D-Tyr6]GnRH from mutant GnRHR, GnRHR Y290F
[25] = target: Gonadotropin-releasing hormone receptor (Homo sapiens, UniProt P30968, Q189E); assay: Displacement of [125I]-His5, D-Tyr6]GnRH from mutant GnRHR, GnRHR Q189E; outline: as §1
[26] = target: Gonadotropin-releasing hormone receptor (Homo sapiens, UniProt P30968, Q208D); assay: Displacement of [125I]-His5, D-Tyr6]GnRH from mutant GnRHR, GnRHR Q208D
[27] = target: Gonadotropin-releasing hormone receptor (Homo sapiens, UniProt P30968, D293A); assay: Displacement of [125I]-His5, D-Tyr6]GnRH from mutant GnRHR, GnRHR D293A; outline: as §1
[28] = target: Gonadotropin-releasing hormone receptor (Homo sapiens, UniProt P30968, Y283F); assay: Displacement of [125I]-His5, D-Tyr6]GnRH from mutant GnRHR, GnRHR Y283F
[29] = target: Gonadotropin-releasing hormone receptor (Homo sapiens, UniProt P30968, N305D); assay: Displacement of [125I]-His5, D-Tyr6]GnRH from mutant GnRHR, GnRHR N305D; outline: as §1
[30] = target: Gonadotropin-releasing hormone receptor (Homo sapiens, UniProt P30968, L300K); assay: Displacement of [125I]-His5, D-Tyr6]GnRH from mutant GnRHR, GnRHR L300K; outline: as §1

Chain of Gonadotropin-releasing hormone receptor (Homo sapiens, UniProt P30968) (P30968 whole entry): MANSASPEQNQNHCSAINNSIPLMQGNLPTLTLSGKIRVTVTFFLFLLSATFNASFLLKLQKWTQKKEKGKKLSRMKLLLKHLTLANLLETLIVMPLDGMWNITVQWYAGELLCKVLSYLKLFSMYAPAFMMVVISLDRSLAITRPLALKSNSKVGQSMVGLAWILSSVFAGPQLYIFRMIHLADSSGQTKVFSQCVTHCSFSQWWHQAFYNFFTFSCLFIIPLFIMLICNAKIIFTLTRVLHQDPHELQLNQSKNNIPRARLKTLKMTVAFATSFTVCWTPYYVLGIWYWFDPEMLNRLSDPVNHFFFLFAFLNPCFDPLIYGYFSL
Chain of Gonadotropin-releasing hormone receptor (Homo sapiens, UniProt P30968, D302N) (P30968 whole entry D302N): as the sequence (P30968 whole entry) above, with D302N counted along it
Chain of Gonadotropin-releasing hormone receptor (Homo sapiens, UniProt P30968, Q189A) (P30968 whole entry Q189A): as the sequence (P30968 whole entry) above, with Q189A counted along it
Chain of Gonadotropin-releasing hormone receptor (Homo sapiens, UniProt P30968, Y284F) (P30968 whole entry Y284F): as the sequence (P30968 whole entry) above, with Y284F counted along it
Chain of Gonadotropin-releasing hormone receptor (Homo sapiens, UniProt P30968, Y290F) (P30968 whole entry Y290F): as the sequence (P30968 whole entry) above, with Y290F counted along it
Chain of Gonadotropin-releasing hormone receptor (Homo sapiens, UniProt P30968, Q208D) (P30968 whole entry Q208D): as the sequence (P30968 whole entry) above, with Q208D counted along it
Chain of Gonadotropin-releasing hormone receptor (Homo sapiens, UniProt P30968, D293A) (P30968 whole entry D293A): as the sequence (P30968 whole entry) above, with D293A counted along it
Chain of Gonadotropin-releasing hormone receptor (Homo sapiens, UniProt P30968, Y283F) (P30968 whole entry Y283F): as the sequence (P30968 whole entry) above, with Y283F counted along it
Chain of Gonadotropin-releasing hormone receptor (Homo sapiens, UniProt P30968, E295Q) (P30968 whole entry E295Q): as the sequence (P30968 whole entry) above, with E295Q counted along it
Chain of Gonadotropin-releasing hormone receptor (Homo sapiens, UniProt P30968, S168A) (P30968 whole entry S168A): as the sequence (P30968 whole entry) above, with S168A counted along it
Chain of Gonadotropin-releasing hormone receptor (Homo sapiens, UniProt P30968, T190K) (P30968 whole entry T190K): as the sequence (P30968 whole entry) above, with T190K counted along it
Chain of Gonadotropin-releasing hormone receptor (Homo sapiens, UniProt P30968, N305D) (P30968 whole entry N305D): as the sequence (P30968 whole entry) above, with N305D counted along it
Chain of Gonadotropin-releasing hormone receptor (Homo sapiens, UniProt P30968, D293E) (P30968 whole entry D293E): as the sequence (P30968 whole entry) above, with D293E counted along it
Chain of Gonadotropin-releasing hormone receptor (Homo sapiens, UniProt P30968, T51A) (P30968 whole entry T51A): as the sequence (P30968 whole entry) above, with T51A counted along it

Row | IC50 [1] [nM] | IC50 [2] [nM] | IC50 [3] [nM] | IC50 [4] [nM] | IC50 [5] [nM] | IC50 [6] [nM] | IC50 [7] [nM] | IC50 [8] [nM] | IC50 [9] [nM] | IC50 [10] [nM] | IC50 [11] [nM] | IC50 [12] [nM] | IC50 [13] [nM] | IC50 [14] [nM] | IC50 [15] [nM] | IC50 [16] [nM] | IC50 [17] [nM] | IC50 [18] [nM] | IC50 [19] [nM] | IC50 [20] [nM] | also measured | SMILES
1 | 57.1 | 21.3 | 17.9 | 222 | 15.7 | 6 | 8.9 | 10.8 | 27.2 | 29.5 | 23.2 | 15.8 | 15.2 | 28.8 | 27.3 | 17.7 | 19.8 | 46.8 | 48.8 | 202 | IC50 [21]: 10 nM; IC50 [22]: 11 nM; IC50 [23]: 49.3 nM; IC50 [24]: 39.6 nM; IC50 [25]: 15.7 nM; IC50 [26]: 16.2 nM; IC50 [27]: 24.5 nM; IC50 [28]: 108 nM; IC50 [29]: 46.5 nM; IC50 [30]: 277 nM | COc1c(C)cc(-c2[nH]c3ccc(C(C)(C)C(=O)N(CC(C)C)CC(C)C)cc3c2[C@H](C)CNCCc2ccccc2)cc1C
2 | 4.9 | 3.9 | 5.9 | 65.1 | 2.9 | 15 | 4 | 3.8 | 6.1 | 2.7 | 2.2 | 3.1 | 2.4 | 2.8 | 16.5 | 8.1 | 3.7 | 3.3 | 52.8 | 951 | IC50 [21]: 2.4 nM; IC50 [22]: 42.2 nM; IC50 [23]: 1.5 nM; IC50 [24]: 48.8 nM; IC50 [25]: 16.7 nM; IC50 [26]: 10.1 nM; IC50 [27]: 5.7 nM; IC50 [28]: 316 nM; IC50 [29]: 41.1 nM; IC50 [30]: 35.3 nM | CC(C)C[C@H](NC(=O)[C@@H](Cc1ccc(O)cc1)NC(=O)[C@H](Cc1c[nH]cn1)NC(=O)[C@H](CO)NC(=O)[C@H](Cc1c[nH]c2ccccc12)NC(=O)[C@H](Cc1c[nH]cn1)NC(=O)[C@@H]1CCC(=O)N1)C(=O)N[C@@H](CCCN=C(N)N)C(=O)N1CCC[C@H]1C(=O)NCC(N)=O
